Experimental data published in ChEMBL document CHEMBL2424521, “Long-lasting inhibition of EGFR autophosphorylation in A549 tumor cells by intracellular accumulation of non-covalent inhibitors” (Bioorg Med Chem Lett, 2013).
Activity calls are given as the source filed them. The calls are words filed in the database; no cut-off is given here.

Tests used:
[1] = target: T1, Epidermal growth factor receptor (Homo sapiens, UniProt P00533); conditions: A549, at 1 µM
[2] = Percentage unbound in human A549 cells at 1 uM after 4 hrs by equilibrium dialysis method; assay type: ADME, cell-based
[3] = target: T1, Epidermal growth factor receptor; test: Inhibition of wild type EGFR autophosphorylation in human A549 cells incubated for 1 hr followed by compound washout measured after 8 hrs by Western blot analysis; assay type: cell-based
A549 [4] = test: Cellular uptake in human A549 cells incubated for 1 hr followed by compound washout measured at 1 hr by HPLC-MS/MS analysis; assay type: ADME, cell-based; conditions: a549, 1 h
Procedure, shortened: (§1)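 A549 cells (wild-type EGFR) exposed to 1 µM extracellular compound for 1 h; intracellular content quantified by HPLC-ESI-MS/MS immediately after or 8 h after removal of compound (drug-free incubation) as pmol/mg protein; converted to µM using average cell volume per mg protein estimated from equilibrium distribution of 3-O-methyl-D-[1-³H]glucose in A549 cells.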

[5] = target: T1, Epidermal growth factor receptor; test: Inhibition of wild type EGFR autophosphorylation in human A549 cells incubated for 1 hr followed by compound washout measured at 1 hr by Western blot analysis; assay type: cell-based
[6] = target: T1, Epidermal growth factor receptor
[7] = target: T1, Epidermal growth factor receptor; test: Inhibition of wild type EGFR autophosphorylation in human A549 cells at 1 uM incubated for 1 hr followed by compound washout measured after 8 hrs by Western blot analysis; assay type: cell-based
Procedure, shortened: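 A549 cells expressing wild-type EGFR treated 1 h with inhibitor at 1 µM, then washed with drug-free medium; EGFR autophosphorylation in intact cells read by Western blot 8 h after compound removal; percent inhibition as mean of at least two independent experiments ± SEM.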

A549 [8] = test: Cellular uptake in human A549 cells incubated for 1 hr followed by compound washout measured after 8 hrs by HPLC-MS/MS analysis; assay type: ADME, cell-based; conditions: a549, 1 h
Procedure, shortened: as §1

[9] = Stability of the compound in human A549 cell lysates up to 24 hrs in presence of cysteine; assay type: physicochemical; conditions: a549, 24 h
Procedure, shortened: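 Compound incubated with A549 cell lysate plus molar excess of cysteine as trapping reagent; cysteine conjugate formation monitored by HPLC–MS for up to 24 h.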

[10] = target: T1, Epidermal growth factor receptor; conditions: at 1 µM

T1 sequence (P00533 whole entry): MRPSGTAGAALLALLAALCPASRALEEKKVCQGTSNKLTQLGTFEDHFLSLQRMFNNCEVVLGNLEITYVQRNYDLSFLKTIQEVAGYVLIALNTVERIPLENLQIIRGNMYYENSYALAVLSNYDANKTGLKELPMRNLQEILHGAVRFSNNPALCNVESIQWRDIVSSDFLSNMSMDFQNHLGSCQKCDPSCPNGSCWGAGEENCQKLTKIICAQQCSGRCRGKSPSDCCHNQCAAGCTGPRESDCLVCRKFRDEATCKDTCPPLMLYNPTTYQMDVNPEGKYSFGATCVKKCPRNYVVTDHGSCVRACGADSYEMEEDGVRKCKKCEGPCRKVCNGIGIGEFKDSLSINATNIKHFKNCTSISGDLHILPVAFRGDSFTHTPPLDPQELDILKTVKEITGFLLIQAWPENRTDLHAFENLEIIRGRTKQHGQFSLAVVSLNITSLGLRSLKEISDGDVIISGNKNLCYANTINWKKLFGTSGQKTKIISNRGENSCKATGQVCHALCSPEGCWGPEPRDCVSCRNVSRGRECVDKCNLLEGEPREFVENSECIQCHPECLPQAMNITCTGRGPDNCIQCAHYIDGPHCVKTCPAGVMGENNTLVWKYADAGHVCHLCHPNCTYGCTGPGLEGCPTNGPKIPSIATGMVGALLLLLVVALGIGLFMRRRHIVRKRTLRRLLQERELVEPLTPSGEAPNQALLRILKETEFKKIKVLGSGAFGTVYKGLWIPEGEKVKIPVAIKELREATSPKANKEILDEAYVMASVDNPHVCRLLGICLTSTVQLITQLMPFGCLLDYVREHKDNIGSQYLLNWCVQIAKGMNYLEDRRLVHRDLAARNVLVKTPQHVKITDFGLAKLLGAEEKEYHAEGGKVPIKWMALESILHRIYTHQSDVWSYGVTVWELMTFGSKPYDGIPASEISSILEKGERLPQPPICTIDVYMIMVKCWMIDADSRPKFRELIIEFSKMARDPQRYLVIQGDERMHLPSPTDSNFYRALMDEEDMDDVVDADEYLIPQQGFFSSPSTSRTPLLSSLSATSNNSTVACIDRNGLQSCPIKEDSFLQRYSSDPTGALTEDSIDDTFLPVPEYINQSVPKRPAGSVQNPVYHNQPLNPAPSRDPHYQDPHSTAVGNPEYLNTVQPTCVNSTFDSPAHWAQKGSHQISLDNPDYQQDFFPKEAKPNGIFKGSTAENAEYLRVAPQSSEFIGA

| Structure (SMILES) | inhibition [1] [%] | fraction unbound at 4 h, 1 µM [2] | IC50 [3] [nM] | Drug uptake (A549 [4]) [µM] | IC50 [5] [nM] | IC50 [6] [nM] | inhibition [7] [%] | Drug uptake (A549 [8]) [µM] | Stability [9] | inhibition [10] |
| --- | --- | --- | --- | --- | --- | --- | --- | --- | --- | --- |
| Brc1cccc(Nc2ncnc3ccc(NCCCN4CCCCC4)cc23)c1 | 95 | 0.077 | 14.1 | 324 | 1.7 | 0.41 | 90 | 105 |  |  |
| COc1cc2ncnc(Nc3ccc(F)c(Cl)c3)c2cc1OCCCN1CCOCC1 [GEFITINIB] |  | 0.322 |  | 271 |  |  |  | 2.3 |  |  |
| O=C(CCCN1CCCCC1)Nc1ccc2ncnc(Nc3cccc(Br)c3)c2c1 | 98 | 0.157 | 13.5 | 147 | 5.7 | 0.63 | 96 | 7.2 | Stable | inactive |
| CN(C)CCC(=O)Nc1ccc2ncnc(Nc3cccc(Br)c3)c2c1 |  |  |  | 26 |  |  |  | < 0.05 |  |  |
| Nc1ccc2ncnc(Nc3cccc(Br)c3)c2c1 |  |  |  | 13 |  |  |  | < 0.05 |  |  |
| O=C(COc1c(F)c(F)c(F)c(F)c1F)Nc1ccc2ncnc(Nc3cccc(Br)c3)c2c1 |  |  |  | 240 |  |  |  | 3.6 | Stable |  |
| C=CC(=O)Nc1ccc2ncnc(Nc3cccc(Br)c3)c2c1 |  |  |  | < 0.05 |  |  |  | < 0.05 |  |  |
| O=C(CCOc1ccccc1)Nc1ccc2ncnc(Nc3cccc(Br)c3)c2c1 |  |  |  | 72 |  |  |  | 0.7 | Stable |  |
